{"data": "Measured values gathered from unrelated publications", "target": "Serine/threonine-protein kinase pim-3 (PIM3, Homo sapiens, UniProt Q86V86)", "note": "Lines come from different studies, so protocols differ."}
{"SMILES": "N#Cc1ccc(NC(=O)Nc2ccccc2)cc1", "read-out": "cell-free assay", "technique": "competition with immobilised ligand", "tested at": "25 µM", "quantity": "remaining binding", "result": "74%"}
{"SMILES": "CCCCC(=O)Nc1ccc(-c2ccc3ncn(CCC)c(=O)c3c2)cn1", "read-out": "binding", "technique": "competition with immobilised ligand", "tested at": "0.5 µM", "quantity": "remaining binding", "result": "93%"}
{"SMILES": "C1=C/COCc2cc(ccc2OCCN2CCCC2)Nc2nccc(n2)-c2cccc(c2)COC/1", "read-out": "binding", "tested at": "0.1 µM", "quantity": "remaining binding", "result": "97%"}
{"SMILES": "COc1ccc2oc(-c3ccc4nc(N)oc4c3)c/c(=N\\c3ccccc3NC(=O)CCN)c2c1", "read-out": "binding", "tested at": "1 µM", "quantity": "remaining binding", "result": "110%"}
{"SMILES": "C=CC(=O)N1CCC[C@@H](n2nc(-c3ccc(Oc4ccccc4)cc3)c3c(N)ncnc32)C1", "read-out": "enzyme activity", "action": "inhibitor", "tested at": "1 µM", "quantity": "inhibition", "result": "0%"}
{"SMILES": "CC(C)S(=O)(=O)c1ccc2nccc(Nc3ccc4sc(C5CCCC5)nc4c3)c2c1", "read-out": "enzyme activity", "action": "inhibitor", "tested at": "1 µM", "quantity": "activity vs control", "result": "104%"}
{"SMILES": "COc1ccc2[nH]c3c4[nH]c5ccc(OC)cc5c4c4c(c3c2c1)C(=O)NC4=O", "read-out": "binding", "tested at": "1 µM", "quantity": "remaining binding", "result": "2.6%"}
{"SMILES": "C=CC(=O)N1CCC([C@@H]2CCNc3c(C(N)=O)c(-c4ccc(Oc5ccccc5)cc4)nn32)CC1", "read-out": "enzyme activity", "action": "inhibitor", "tested at": "1 µM", "quantity": "inhibition", "result": "2%"}
{"SMILES": "C#Cc1cnc(Nc2ccnc(CO)c2)nc1Nc1ccccc1S(C)(=O)=NC#N (stereo not shown)", "read-out": "cell-free assay", "tested at": "1 µM", "quantity": "remaining signal", "result": "80%"}
{"SMILES": "C[C@H]1CC[C@H](n2c3cnccc3c3cnc(Nc4ccc5c(n4)CCN(C(=O)CO)C5)nc32)CC1", "read-out": "cell-free assay", "tested at": "1 µM", "quantity": "remaining signal", "result": "31%"}
